From ChEMBL document CHEMBL2010797, “Exploring aigialomycin d and its analogues as protein kinase inhibitors for cancer targets” (ACS Med Chem Lett, 2011) come the findings set out here.

Experiment [1] has as its target Cyclin-dependent kinase 2/cyclin A (Homo sapiens) (UniProt P24941+P20248+P78396). Description: Inhibition of CDK2/cyclin A using 5-FAM-GGGPATPKKAKKL-COOH as substrate at 10 uM after 1 hr by IMAP assay. Format: protein-complex assay. A digest of the protocol:
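IMAP fluorescence-polarization enzyme assay on CDK2/cyclin A, testing competition at the ATP site. Compounds tested at 10 μM, with purvalanol A at 1 μM as reference. Percent inhibition is the average ± SD of three independent experiments, or the mean of two for some compounds.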

The target in experiment [2] is MAP kinase-interacting serine/threonine-protein kinase 2 (Homo sapiens, UniProt Q9HBH9). The experiment can be described thus: Inhibition of MNK2 using 5-FAM-TATKSGSTTKNRFVV-NH2 as substrate preincubated for 1 hr prior substrate addition measured after 2 hrs by IMAP assay.
The nature of experiment [3]: Inhibition of MAP.
Experiment [4] addresses Cyclin-dependent kinase 2/cyclin A (Homo sapiens, UniProt P24941). Description: Inhibition of CDK2/cyclin A using 5-FAM-GGGPATPKKAKKL-COOH as substrate after 1 hr by IMAP assay. Format: protein-complex assay. A digest of the protocol:
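IMAP fluorescence-polarization assay on CDK2/cyclin A. IC50 taken from dose–response curves, given as average ± SD of three independent experiments, or the mean of two for one compound.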

A short description of experiment [5]: Inhibition of MEK.

Chain of MAP kinase-interacting serine/threonine-protein kinase 2 (Q9HBH9 whole entry): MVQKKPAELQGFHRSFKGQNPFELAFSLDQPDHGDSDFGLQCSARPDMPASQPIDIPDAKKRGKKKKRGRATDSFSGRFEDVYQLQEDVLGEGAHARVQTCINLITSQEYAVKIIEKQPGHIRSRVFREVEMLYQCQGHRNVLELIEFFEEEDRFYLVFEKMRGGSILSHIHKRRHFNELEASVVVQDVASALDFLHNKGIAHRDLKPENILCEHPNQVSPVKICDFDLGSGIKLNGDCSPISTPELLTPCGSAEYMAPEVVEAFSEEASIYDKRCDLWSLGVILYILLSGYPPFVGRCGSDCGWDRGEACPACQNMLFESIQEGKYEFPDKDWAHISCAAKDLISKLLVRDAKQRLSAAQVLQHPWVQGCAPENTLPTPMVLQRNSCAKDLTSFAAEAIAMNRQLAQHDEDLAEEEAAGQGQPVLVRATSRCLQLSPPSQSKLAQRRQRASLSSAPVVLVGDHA

For orientation: inhibition means the relative decrease from the control value, in per cent. Lower therefore signals a weak effect. The term IC50 denotes the point on the concentration scale where inhibition reaches its midpoint. High values mean lower potency, low ones higher potency. Compound `COc1cc(O)cc2c1C(=O)O[C@@H](C)CCC[C@@H](O)[C@@H](O)CC/C=C/2` returned an inhibition in experiment [1] of 10%. This compound also yielded an IC50 in experiment [2] greater than 10 µM. Consider `CC(C)[C@H](CO)Nc1nc(Nc2cccc(Cl)c2)c2ncn(C(C)C)c2n1`, for which, in experiment [1], the inhibition is 94%. With `O=C1OCC/C=C/[C@@H](O)[C@@H](O)CC/C=C/c2cc(O)cc(O)c21`, the inhibition in experiment [1] was 38%. The same compound showed a 50% inhibitory concentration (IC50) in experiment [2] greater than 10 µM. Consider `COc1cc(O)cc2c1C(=O)O[C@@H](C)C/C=C/[C@@H](O)[C@@H](O)CC/C=C/2`, for which the inhibition in experiment [1] was 17%. Moreover, the concentration for half-maximal inhibition (IC50) in experiment [2] was greater than 10 µM.

Regarding `C[C@H]1CCC[C@@H](O)[C@@H](O)CCCCc2cc(O)cc(O)c2C(=O)O1`, the inhibition in experiment [1] stood at 16%. The 50% inhibitory concentration (IC50) in experiment [2] is greater than 10 µM. Turning to `COc1cc(O)c2c(c1)[C@H]1O[C@@H]1C[C@H](O)[C@H](O)C(=O)/C=C\C[C@H](C)OC2=O`, the INH in experiment [3] was found to be 17 nM. On to `C[C@H]1CCC[C@@H](O)[C@@H](O)CCC(=O)Cc2cc(O)cc(O)c2C(=O)O1`, for which the inhibition in experiment [1] worked out at 17%. This compound also gave an IC50 in experiment [2] greater than 10 µM. Consider `C[C@H]1C/C=C/[C@H]2OC(C)(C)O[C@H]2CC/C=C/c2cc(O)cc(O)c2C(=O)O1`, for which, in experiment [1], the inhibition stood at 19%. Also, in experiment [2], the IC50 was determined as 0.58 µM.

As to `COc1cc(O)c2c(c1)/C=C/CC[C@H](O)[C@H](O)/C=C/C[C@H](C)OC2=O`, in experiment [1], the inhibition is 49%. Besides, the IC50 was 19 µM in experiment [4] and greater than 10 µM in experiment [2].

`C[C@H]1CCC[C@@H](O)[C@@H](O)CC/C=C/c2cc(O)cc(O)c2C(=O)O1` gave an inhibition in experiment [1] of 25%. In experiment [2], this compound showed a half-inhibitory concentration (IC50) of 1.35 µM.

As to `C[C@H]1C/C=C/[C@@H](O)[C@@H](O)CCC(O)Cc2cc(O)cc(O)c2C(=O)O1` (mixture of isomers), the inhibition in experiment [1] was determined as 8%. For the same compound, the half-maximal inhibitory concentration (IC50) in experiment [2] was greater than 10 µM. Take `C[C@H]1CCC[C@@H](O)[C@@H](O)CCC(O)Cc2cc(O)cc(O)c2C(=O)O1` (mixture of isomers): in experiment [1], the inhibition was 6%. For the same compound, the IC50 in experiment [2] is greater than 10 µM. For `C[C@H]1C/C=C/[C@@H](O)[C@@H](O)CCC(=O)Cc2cc(O)cc(O)c2C(=O)O1` the same measures were 21% and greater than 10 µM. In experiment [5], `COc1cc(O)c2c(c1)CCC[C@H](O)[C@H](O)C(=O)/C=C\C[C@H](C)OC2=O` came in with an INH of 4 nM. In turn, `COc1cc2c(c(OC)c1)C(=O)O[C@@H](C)C/C=C/[C@@H](O)[C@@H](O)CC/C=C/2` returned an inhibition in experiment [1] of 13%. For the same compound, the IC50 in experiment [2] is greater than 10 µM.

In experiment [1], `C[C@@H]1C/C=C/[C@@H](O)[C@@H](O)CC/C=C/c2cc(O)cc(O)c2C(=O)O1` had an inhibition of 64%. Further, the IC50 in experiment [4] was 19 µM; in experiment [2], greater than 10 µM. The compound `C[C@H]1C/C=C/CCCC/C=C/c2cc(O)cc(O)c2C(=O)O1` returned an inhibition in experiment [1] of 17%. Also, in experiment [2], the IC50 was 1.61 µM. On the same counts, the results for `C[C@H]1C/C=C/[C@@H](O)[C@@H](O)CCC(=NO)Cc2cc(O)cc(O)c2C(=O)O1` (mixture of isomers) are 19% and greater than 10 µM.
